Most compounds without a hit are left out; they make up all but 6.4% or so of the library.
E coli WT exp – growth inhibitors of wild-type E. coli, primary screen, strain BW25113, expanded library, OD600. AID 710, 2007. OD600 absorbance. growth inhibition, % at 100 µM. 0.15% of 98,000 active;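 active = growth inhibition above about 50% at one test dose, limit read from the data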;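 also: growth measured after 20 h incubation at 37 °C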
tolC growth inh – growth inhibitors of E. coli tolC mutant, primary screen, strain BW25113 ΔtolC::kan, 384-well; growth inhibition, % at 10 µM (by protocol); 2.2% of 65,000 active; OD615;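 active = growth inhibition at or above a cutoff equal to the mean over every tested compound plus 3 SD, cut at about 60% in these data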;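 also: growth measured after 20 h incubation at 37 °C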
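Doses: one dose of 10 µM final / Material: E. coli BW25113 ΔtolC::kan, tolC deletion mutant strain / Buffer or medium: LB with kanamycin 50 µg/mL / Evaluation: percent growth inhibition / Detection: optical density read at 615 nm / Incubation: 37 °C, 20 h exposure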
Jurkat tox 60K – cytotoxicity toward Jurkat T cells, primary screen, cytotoxicity control, cell-based, Jurkat E6.1, 60K MLSMR library; Jurkat E6.1 viability, ATP luminescence, 48 h; inhibition, % at 4 µM; 1.2% of 56,000 active; AID 463, 2006;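 active = inhibition above the mean inhibition of all tested compounds plus 3 SD, cut at about 28% in these data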
H69AR growth 86K – proliferation blockers of H69AR lung cancer cells, primary screen, cell-based, human, 86K library | AID 598, 2007 | viability, % at 10 µM | 6% of 85,000 active | H69AR lung tumor viability, ATP luminescence, 72 h; stronger effect = lower value;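 active = viability at or below 40%; inactive = viability above 40%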;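 also: multidrug resistant small cell line overexpressing MRP-1 efflux transporter; 100% = mean luminescence of untreated control wells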
HUVEC inhibit – inhibitors of HUVEC proliferation, primary screen, cell-based, 384-well; viability, % at 10 µM (by protocol); CellTiter-Glo luminescence, 72 h; stronger effect = lower value; 1.1% of 86,000 active;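 active = viability at or below 30%; inactive = viability above 30%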;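 also: 100% = median luminescence of DMSO-only cell control wells on each plate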
Lung fibro prol – antiproliferative effect on LL 47 fibroblasts – human, LL 47 cells, CellTiter-Glo luminescence, primary screen | LL 47 human lung fibroblast viability, ATP luminescence; stronger effect = lower value | viability, % at 10 µM | 1.1% of 85,000 active;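 active = viability at or below 50% in the single dose screen; inactive = viability above 50%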;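 also: compound exposure lasted 72 h before the ATP readout; 100% = median luminescence of untreated cell-only wells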
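Times – overnight cell rest, 72 h compound treatment at 37 °C · Test system – human lung fibroblast line LL 47, low passage · Amount – 1,150 cells in each well · Controls – cell-only wells, no compound · Doses – 0.1% DMSO in all compound wells · Measured by – CellTiter-Glo luminescence · Buffer or medium – IMEM plus 15% FBS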
* = called active by the depositor; · = no result shown.

SMILES	E coli WT exp	tolC growth inh	Jurkat tox 60K	H69AR growth 86K	HUVEC inhibit	Lung fibro prol
c1ccc(-n2nnnc2Oc2cccc3cccnc23)cc1	1.0	91.4*	14.0	36.1*	78.6	89.6
O=C(C#Cc1ccccc1)c1ccc([N+](=O)[O-])cc1	2.0	·	·	1.1*	47.4	19.7*
CCOC(=O)c1cc2nc(-c3ccco3)cc(C(F)(F)F)n2n1	·	·	·	69.7	87.6	89.8
CCOC(=O)Cc1c(C)nc2c(-c3ccc(Cl)cc3)c[nH]n2c1=O	21.0	98.7*	-6.2	22.7*	57.1	·
Cc1ccc(Cc2nnc3n(-c4ccccc4)nc(C(=O)c4ccccc4)n3c2=O)cc1	·	·	·	21.1*	54.8	95.2
O=C(CN(Cc1cccs1)C(=O)CSc1nnc(COc2ccccc2)o1)NC1CCCCC1	·	·	·	39.5*	88.3	91.2
Cc1ccc(C(C(=O)NC2CCCC2)N(C(=O)CNC(=O)c2cccs2)c2cccnc2)o1 (configuration not stated)	·	·	·	104.2	99.9	101.9
CCOC(=O)c1c(-c2cccs2)csc1NC(=O)c1ccco1	·	-10.7	-5.0	57.0	114.6	96.2
Cc1cc(C)cc(OCc2nnc(SCC(=O)N3CCN(c4ccccc4)CC3)o2)c1	-6.0	3.6	3.4	93.3	76.4	92.1
N#Cc1c(NCCN)nc(-c2ccco2)c2c1CCCC2	12.0	·	·	7.1*	67.0	40.8*
Cc1ccc(OCCNC(=O)c2ccco2)cc1C	2.0	22.9	4.8	95.9	99.2	107.8
CC(=O)C1=C(C)OC(N)=C(C#N)C1c1cc2cccc(C)c2nc1Cl (configuration not stated)	5.0	·	·	·	·	·
CCOC(=O)C(C)Oc1cccc2c(=O)n(CC(=O)NCc3ccco3)ccc12 (configuration not stated)	-3.0	0.0	96.4*	·	·	·
c1ccc(-c2nc3cc4ccccc4cc3[nH]2)nc1	2.0	·	·	16.2*	54.5	52.4
COc1ccc2c(c1)c(=O)oc1cc(OCC(=O)N3CCc4ccccc4C3)ccc12	-8.0	·	·	28.8*	56.0	97.0
CC(=O)N(Cc1ccc(F)cc1)C1=C(NCc2ccccc2)C(=O)c2ccccc2C1=O	-14.0	·	·	3.5*	3.4*	2.6*
COc1ccccc1N(CC(=O)NCc1ccccc1)C(=O)CCC(=O)Nc1cc(C)ccn1	·	·	·	86.6	100.9	103.9
Cc1cccc(NC(=O)C(NS(=O)(=O)c2ccc3c(c2)CCC(=O)N3)c2ccccc2)n1 (configuration not stated)	6.0	11.6	3.8	93.8	102.3	104.5
Cc1oc(-c2ccc(Cl)cc2)nc1CN1CCCC(C(=O)N2CCN(C(=O)c3ccco3)CC2)C1 (configuration not stated)	9.0	-1.6	61.9*	87.1	87.3	90.6
Cc1nc2c(ccc3nc(NC(=O)c4ccc(S(=O)(=O)N(C)C)cc4)sc32)s1	-11.0	-0.2	18.3	35.2*	46.7	94.6
COc1ccc(-n2nnnc2-c2cn(C)nc2C(F)(F)F)cc1	3.0	·	·	·	·	·
O=c1ccc2cc3c([nH]c4ccc(Br)cc43)oc-2c1O	-4.0	-10.3	-2.0	22.6*	101.3	86.8
COc1ccc(C2=Nn3c(nnc3-c3ccc(OC)cc3)SC2)cc1	-1.0	27.4	93.2*	21.7*	47.2	41.8*
Cc1ccc(N2C(=O)CSC2c2ccccn2)cc1Cl (configuration not stated)	6.0	·	·	100.2	93.2	90.4
COc1ccc(-c2cn3c(C)c(C(=O)Nc4cc(NC(C)=O)ccc4OC)sc3n2)cc1	-11.0	1.0	48.1*	93.1	64.8	80.5
SMILES	E coli WT exp	tolC growth inh	Jurkat tox 60K	H69AR growth 86K	HUVEC inhibit	Lung fibro prol
Cn1c(=O)c(C(=O)NCCO)c(O)c2ccccc21	11.0	23.2	-2.0	92.4	103.9	105.2
CCOc1ccc(-c2cc(NC(=O)Cn3ncc4c3-c3ccccc3OC4)on2)cc1OCC	-14.0	11.8	8.0	30.4*	49.9	93.9
CCCCOc1ccc(C(=O)N2CCCCCC2)cc1	0.0	37.0	9.1	74.3	106.5	103.2
Cc1cc(C)cc(OC(=O)N2CCOCC2)c1	4.0	-9.3	-2.8	94.2	81.0	91.3
CCOC(=O)c1ccc(NC(=O)C2(c3ccccc3)CCOCC2)cc1	·	·	·	96.1	98.8	105.9
C/C=C/C(=O)OCC(=O)Nc1nc2ccc(C)cc2s1	-13.0	·	·	29.4*	94.0	100.7

Source: PubChem (several laboratories)
